Hits are enriched below; roughly 9.6% of the tested compounds scored in any of these assays.
PTEN del growth = PTEN-deleted cell growth suppression; HCT116 PTEN-null viability, CellTiter-Glo, 60 h; active compounds read low; viability, % at 10 µM; 140,000 tested, 1.2% active; AID 827;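 active = viability at or below a set limit, 4 SD under the median of all tested compounds, cut at about 3.7% in these data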;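 also: PTEN knockout HCT116 line with beta catenin targeted HCT116 as companion control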
bCat KO growth = beta-catenin-lacking colon tumor cell growth suppression. HCT116 beta-catenin knockout viability, CellTiter-Glo, 60 h; active compounds read low. viability, % at 10 µM. 140,000 tested, 1.5% active;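 active = viability at or under a set limit, the compound median less 4 SD, cut at about 6% in these data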;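 also: 0% = Hyamine 1622 control at 20 µM and 100% = untreated cell control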
TNAP inh hiacc = TNAP (human) inhibition, high acceptor; inhibition, % at 20 µM; P05186; 200,000 tested, 0.03% active; purified TNAP, CDP-star luminescence, 1 M DEA;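 active = over 50% inhibition of tissue-nonspecific alkaline phosphatase at 20 µM in the single-dose screen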;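 also: plate controls were DMSO wells for no effect and EDTA-quenched wells as full inhibition for full effect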
Target sequence (P05186 whole entry, looked up): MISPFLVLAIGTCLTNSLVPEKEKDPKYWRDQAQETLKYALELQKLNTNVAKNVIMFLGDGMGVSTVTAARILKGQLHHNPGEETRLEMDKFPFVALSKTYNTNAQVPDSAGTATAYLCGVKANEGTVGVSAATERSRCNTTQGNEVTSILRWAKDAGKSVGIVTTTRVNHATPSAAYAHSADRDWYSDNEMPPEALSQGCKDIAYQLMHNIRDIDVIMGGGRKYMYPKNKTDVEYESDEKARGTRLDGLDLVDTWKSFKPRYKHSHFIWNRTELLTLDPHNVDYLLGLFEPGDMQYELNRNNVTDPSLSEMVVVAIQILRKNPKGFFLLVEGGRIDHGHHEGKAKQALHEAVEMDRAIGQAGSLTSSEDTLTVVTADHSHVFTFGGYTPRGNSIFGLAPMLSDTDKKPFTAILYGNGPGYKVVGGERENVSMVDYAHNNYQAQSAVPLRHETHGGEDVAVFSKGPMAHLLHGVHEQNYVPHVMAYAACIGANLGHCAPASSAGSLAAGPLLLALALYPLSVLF
TNAP act hiacc = TNAP (human) activation, high acceptor; P05186; activation factor at 20 µM; purified TNAP, CDP-star luminescence, 1 M DEA, 30 min; active compounds read high; 0 = EDTA background, 1 = DMSO-only activity; 200,000 tested, under 10 active; AID 1136;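 active = activation factor at least 2 at 20 µM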
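Control set: EDTA negative control, DMSO positive control / Assay system: human TNAP / Quantity: TNAP 1/800 final / Evaluation: TNAP activation factor scaled between EDTA and DMSO control wells / Measured by: luminescent substrate turnover signal / Compound dosing: one dose, 20 µM / Times: 30 min enzyme reaction at room temperature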
Lmaj promast = inhibitors of Leishmania major promastigote growth. Leishmania major promastigotes, resazurin fluorescence viability. 200,000 tested, 9% active. inhibition, % at 10 µM. AID 1063; in the data active = inhibition above about 50%;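 also: promastigotes grown with compound for 44 hours at 28 °C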
TNAP inh no acc = blocks human TNAP activity with no phosphate acceptor present. P05186. purified TNAP, CDP-star luminescence, 30 min. inhibition, % at 20 µM. 200,000 tested, 0.26% active. AID 1012;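 active = tissue-nonspecific alkaline phosphatase inhibition above about 50% at 20 µM in the single-dose screen, limit read from the data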;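 also: 0% = DMSO negative control and 100% = EDTA positive control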
The depositor's hits bear a star; . = not tested or not shown.

SMILES	PTEN del growth	bCat KO growth	TNAP inh hiacc	TNAP act hiacc	Lmaj promast	TNAP inh no acc
CCOc1ccc(C(=O)OC2CCN(C)CC2)cc1	104	93	-3	1	100*	-2
Cc1cc(C)cc(N(C(=O)CNS(=O)(=O)c2ccccc2)C(C(=O)NCc2ccccc2)c2ccc(C)o2)c1 (centres undefined)	33	51	-2	1	55*	-17
CCOC(=O)c1ccc(NCc2ccncc2)cc1	.	.	.	.	-4	.
CCOc1ccc(-c2nnc(Nc3ccc(OC)c(C(=O)N4CCCCC4)c3)c3ccccc23)cc1	46	56	-4	1	61*	-7
FC(F)(F)c1cc(-c2ccccc2)nc2nc(N3CCOCC3)sc12	.	.	-2	1	46	-7
NS(=O)(=O)c1ccc(NC(=O)Cc2c(F)cccc2Cl)cc1	.	.	-5	1.1	-5	-11
CCNC(=O)/C(=C/c1cccc([N+](=O)[O-])c1)NC(=O)c1ccc(C)cc1	.	.	0	1	1	-4
CCc1ccc2ncc(S(=O)(=O)c3ccc(C)c(C)c3)c(N3CCCC3)c2c1	58	58	14	0.9	30	-13
O=[N+]([O-])c1ccccc1/C=C/C=N/Nc1ccc(S(=O)(=O)Nc2ccc(Cl)cc2)cc1[N+](=O)[O-]	.	.	25	0.8	67*	34
COc1ccccc1N1CCN(C(=O)COc2cc(C)ccc2C)CC1	94	92	0	1	64*	1
CN1CCN(C(c2cccc(Cl)c2)c2ccccc2Cl)CC1 (centres undefined)	58	58	-3	1	98*	2
COCCNC(=O)C(=O)N/N=C/c1ccc(C(=O)OC)cc1	.	.	-4	1	0	-6
Cc1cccc(N2CCN(C(=O)CN3C(=O)C4CC=CCC4C3=O)CC2)c1C (centres undefined)	.	.	-7	1.1	1	-13
CN1CCC/C1=C1/C(=O)N(c2ccccc2)N=C1NC(=O)Nc1cccc(Cl)c1	.	.	2	1	9	-7
CC(=O)Nc1ccc(S(=O)(=O)n2cnc3cc(C)c(C)cc32)cc1	83	97	-3	1	67*	-8
O=C(Nc1cccc(-c2csc(-c3ccccc3)n2)c1)c1cccs1	67	82	-3	1	82*	-6
O=C(Nc1nnc(-c2cccs2)o1)c1cccc(C(F)(F)F)c1	8	13	0	1	95*	-18
CC(NCc1cccc(OCc2ccccc2)c1)C(O)c1ccccc1 (centres undefined)	.	.	-6	1.1	100*	-10
O=C(NNC1CC(=O)N(c2cccc(Cl)c2)C1=O)c1cccs1 (centres undefined)	101	89	-3	1	63*	-8
Cc1cc(N2CCCCC2)nc2ccccc12	.	.	-6	1.1	19	-10
O=C(CN1C(=O)C2C3CCC(C3)C2C1=O)N1CCN(Cc2ccccc2)CC1 (centres undefined)	.	.	-3	1	-7	-6
CC(=O)c1c(C)n(-c2ccccc2)c2ccc(OCC(N)=O)cc12	.	.	-2	1	-4	-3
CCOc1ccc(C(=O)NCCc2ccccc2)cc1	87	87	-4	1	0	-4
Cc1nc2ccc(Cl)cc2nc(C)/c1=N\O	100	98	-5	1	8	-12
O=S(Cc1ccc(Cl)cc1)CC(O)COc1ccc(Cl)cc1 (centres undefined)	75	68	-3	1	-3	-11
SMILES	PTEN del growth	bCat KO growth	TNAP inh hiacc	TNAP act hiacc	Lmaj promast	TNAP inh no acc
O=C(COc1ccc(C(=O)c2ccccc2)cc1)NCC(=O)Nc1ccccc1Br	57	65	-2	1	62*	-3
O=C(CNc1ccc(Br)cc1)c1ccccc1	89	90	-2	1	6	-5
Cc1cccc(CSCCNC(=O)c2ccc(N(C)S(=O)(=O)c3ccccc3)cc2)c1	67	58	-10	1.1	1	-13
CCCCOc1ccc(C(=O)NCC2(c3ccc(OC)cc3)CCOCC2)cc1	89	86	2	1	44	-13
Cc1ccc(Cl)cc1N1CCN(S(=O)(=O)c2cccc(S(=O)(=O)N3CCCC3)c2)CC1	77	75	-2	1	61*	-9
Cc1ccc(C(=O)N/C(=C\c2cccs2)C(=O)NCCCn2ccnc2)cc1	104	94	-3	1	0	-7
CCn1c(CSc2nc3ccccc3s2)nnc1SCC(=O)c1ccc(Cl)cc1	71	64	-3	1	-2	-10
CC(CNC(=S)Nc1cc(F)cc(F)c1)CSc1ccc(Cl)cc1 (centres undefined)	.	.	-12	1.1	48	-36
CCOC(=O)CNS(=O)(=O)c1cc(-c2n[nH]c(=O)c3ccccc23)ccc1C	97	88	-6	1.1	5	-5
CC(=O)Oc1c(/C=C(\C#N)C(N)=O)[nH]c2ccccc12	13	18	39	0.6	96*	29
COc1cc(CNC2CCCC2)cc(Cl)c1OCc1ccc(F)cc1	64	48	0	1	101*	-11
O=C(NCc1ccccc1)Nc1cccn(Cc2ccccc2Cl)c1=O	.	.	-6	1.1	-3	-10
Cc1cc(OCCCCCNCCO)ccc1Cl	59	54	0	1	100*	-4
FC(F)(F)c1cccc(Sc2nc(-c3ccccc3)nnc2C(F)(F)F)c1	11	5.3*	-2	1	46	-2
Cc1cc(NC(=O)CSc2ncnc3c2cnn3-c2cccc(Cl)c2)no1	.	.	-3	1	-7	-8
CCn1c(=O)c(C(=O)CN2CCN(S(=O)(=O)c3cc(C)ccc3C)CC2)c(N)n(Cc2ccccc2)c1=O	55	56	-5	1	65*	-1
CC1CC(C)CN(C(=S)Nc2ccc3nc4n(c(=O)c3c2)CCCCC4)C1 (centres undefined)	84	82	-6	1.1	85*	-14
CCCCCCC(=O)Nc1nc(C)c(-c2csc(Nc3cc(OC)ccc3OC)n2)s1	49	55	-6	1.1	71*	-3
O=C1CN(Cc2cc(=O)oc3cc4c(cc23)CCC4)CCN1	.	.	-6	1.1	-3	-13
Cc1ccc(NC(=O)NCC2CCN(Cc3cc(C)ccc3Cl)CC2)c(C)c1	.	.	-12	1.1	25	-104
N/C(=N\OC(=O)COc1ccc(Br)cc1Cl)c1cccnc1	92	83	-3	1	-7	-15
CCOC(=O)C1=C(C)NC2=C(C(=O)CCC2)C1c1cccnc1 (centres undefined)	104	105	-7	1.1	4	-4
